Measured values reported in ChEMBL document CHEMBL4002578, “α-Glucosidase Inhibitors from the Marine-Derived Fungus Aspergillus flavipes HN4-13” (J Nat Prod, 2016).
Structures can show the parent of a compound that is named as a salt.

Key:
MCF7 = assay: Cytotoxicity against human MCF7 cells assessed as growth inhibition at 10 uM measured after 72 hrs by CCK-8 assay relative to control; type: functional; settings: MCF7, 72 h, read-out: GI
HepG2 = assay: Cytotoxicity against human HepG2 cells assessed as growth inhibition at 10 uM measured after 72 hrs by CCK-8 assay relative to control; type: functional; settings: HepG2, 72 h, read-out: GI
Jurkat = assay: Cytotoxicity against human Jurkat cells assessed as growth inhibition at 10 uM measured after 72 hrs by CCK-8 assay relative to control; type: functional; settings: read-out: GI
A549 = assay: Cytotoxicity against human A549 cells assessed as growth inhibition at 10 uM measured after 72 hrs by CCK-8 assay relative to control; type: functional; settings: A549, 72 h, read-out: GI
K562 = assay: Cytotoxicity against human K562 cells assessed as growth inhibition at 10 uM measured after 72 hrs by CCK-8 assay relative to control; type: functional; settings: K562, 72 h, read-out: GI
[1] = Inhibition of human alpha-glucosidase expressed in Saccharomyces cerevisiae using p-nitophenyl-alpha-glucopyranoside as substrate pretreated with substrate for 15 mins followed by enzyme addition measured after 15 mins
In short: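 Enzyme from a recombinant gene expressed in Saccharomyces cerevisiae, diluted to 0.2 U/mL in 0.01 M PBS. Compound, at three concentrations in sodium phosphate buffer pH 6.8, was mixed with 2.5 mM pNPG stock and held 15 min at 37 °C. Enzyme was then added for a further 15 min at 37 °C, and absorbance was read at 405 nm. The no-enzyme blank was subtracted, and IC50 was taken as the concentration giving 50% inhibition.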

[2] = Cytotoxicity against human Caco2 cells measured after 72 hrs by MTT assay; type: cell-based; settings: Caco-2 cells
In short: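 Caco-2 viability was measured by MTT, and the median cytotoxic concentration (CC50) was derived.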

[3] = Selectivity index, ratio of CC50 for human Caco2 cells to IC50 for human alpha-glucosidase expressed in Saccharomyces cerevisiae
In short: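 SI was calculated as Caco-2 CC50 (MTT) divided by the α-glucosidase IC50 from the pNPG assay.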

[4] = Non-competitive inhibition of human alpha-glucosidase expressed in Saccharomyces cerevisiae using varying levels of p-nitophenyl-alpha-glucopyranoside as substrate pretreated with substrate for 15 mins followed by enzyme addition measured after 15 mins by Lineweaver-burk plot analysis
[5] = Competitive inhibition of human alpha-glucosidase expressed in Saccharomyces cerevisiae using varying levels of p-nitophenyl-alpha-glucopyranoside as substrate pretreated with substrate for 15 mins followed by enzyme addition measured after 15 mins by Lineweaver-burk plot analysis

IC50 [1] [µM] | Ki [4] [µM] | Ki [5] [µM] | SMILES | inhibition of growth at 10 µM (MCF7) [%] | inhibition of growth at 10 µM (HepG2) [%] | inhibition of growth at 10 µM (Jurkat) [%] | inhibition of growth at 10 µM (A549) [%] | inhibition of growth at 10 µM (K562) [%] | CC50 at 72 h [2] [µM] | Ratio CC50/IC50 [3]
120 to 1300 |  |  | COC(=O)c1cc(O)cc(OC)c1Oc1cc(C)c(Cl)c(O)c1C(=O)O | < 34 | < 34 | < 34 | < 34 | < 34 |  | 
120 to 1300 |  |  | COc1cc(/C=C2\OC(=O)C(c3ccc(O)cc3)=C2O)ccc1O | < 34 | < 34 | < 34 | < 34 | < 34 |  | 
44 | 19 | 2.5 | CCOC(=O)[C@@]1(O)OC(=O)C(Cc2ccc3c(c2)CCC(C)(C)O3)=C1c1ccc(O)cc1 | < 34 | < 34 | < 34 | < 34 | < 34 | 519 | 12
55 | 5.5 | 6.3 | COC(=O)c1cc(O)cc(OC)c1Oc1c(Cl)c(C)c(Cl)c(O)c1C(=O)O [GEODIN HYDRATE] | < 34 | < 34 | < 34 | < 34 | < 34 | > 800 | >15
101 |  |  | C[C@H]1O[C@H](O[C@H]2[C@H](O)[C@@H](O)[C@@H](O[C@H]3[C@H](O)[C@@H](O)C(O)O[C@@H]3CO)O[C@@H]2CO)[C@H](O)[C@@H](O)[C@@H]1N[C@H]1C=C(CO)[C@@H](O)[C@H](O)[C@H]1O (some centres not stated) [ACARBOSE] |  |  |  |  |  |  | 
9.9 | 0.6 | 1.4 | COc1cc(O)cc(C(=O)O)c1Oc1cc(C)cc(O)c1C(=O)O | < 34 | < 34 | < 34 | < 34 | < 34 | > 800 | >81
57 | 14 | 3.4 | COC(=O)[C@@]1(O)OC(=O)C(Cc2ccc3c(c2)CCC(C)(C)O3)=C1c1ccc(O)cc1 | < 34 | < 34 | < 34 | < 34 | < 34 | 278 | 4.8
120 to 1300 |  |  | COC(=O)c1cc(O)cc(OC)c1C(=O)c1c(O)c(Cl)c(C)c(Cl)c1O [DIHYDROGEODIN] | < 34 | < 34 | < 34 | < 34 | < 34 |  | 
34 | 0.43 |  | CC1(C)CCc2cc(CC3OC(=O)C(O)=C3c3ccc(O)cc3)ccc2O1 (configuration not stated) | < 34 | < 34 | < 34 | < 34 | < 34 | > 800 | >24
 |  |  | COc1cccc2c1C(=O)c1c(O)c3c(c(O)c1C2=O)C[C@@](O)(C(=O)CO)C[C@@H]3O[C@H]1C[C@H](N)[C@H](O)[C@H](C)O1 [DOXORUBICIN HYDROCHLORIDE] | < 34 | < 34 | < 34 | < 34 | < 34 |  | 
90 | 2.8 |  | COC(=O)c1cc(O)cc(OC)c1Oc1c(Cl)c(C)c(Cl)c(O)c1C(=O)OC [METYL DICHLOROASTERRATE] | < 34 | < 34 | < 34 | < 34 | < 34 | > 800 | >8.9
33 | 7.2 | 2.5 | Cc1c(O)c(O)c(O)c(C=O)c1-c1cc2c(C=O)c(C)c(O)c(O)c2o1 | < 34 | < 34 | < 34 | < 34 | < 34 | > 800 | >24
120 to 1300 |  |  | COC(=O)c1cc(O)cc(OC)c1C(=O)c1c(O)cc(C)c(Cl)c1O | < 34 | < 34 | < 34 | < 34 | < 34 |  | 
79 |  |  | OC[C@H]1NC[C@H](O)[C@@H](O)[C@@H]1O [DUVOGLUSTAT] |  |  |  |  |  |  | 
 |  |  | COC(=O)c1cc(O)cc(OC)c1Oc1cc(C)cc(O)c1C(=O)O [ASTERRIC ACID] | < 34 | < 34 | < 34 | < 34 | < 34 |  | 
37 | 2.1 |  | COC(=O)[C@]1(Cc2ccc3c(c2)CCC(C)(C)O3)OC(=O)C(O)=C1c1ccc(O)cc1 | < 34 | < 34 | < 34 | < 34 | < 34 | > 800 | >22
95 | 4.7 | 9.2 | CC1(C)CCc2cc(CC3=C(c4ccc(O)cc4)[C@@](O)(C(=O)O)OC3=O)ccc2O1 | < 34 | < 34 | < 34 | < 34 | < 34 | > 800 | >8.5

SMILES | IC50 [1] [µM] | Ki [4] [µM] | Ki [5] [µM] | inhibition of growth at 10 µM (MCF7) [%] | inhibition of growth at 10 µM (HepG2) [%] | inhibition of growth at 10 µM (Jurkat) [%] | inhibition of growth at 10 µM (A549) [%] | inhibition of growth at 10 µM (K562) [%] | CC50 at 72 h [2] [µM] | Ratio CC50/IC50 [3]
Cc1cc(O)c2c(c1)C(=O)c1cc(O)cc(O)c1C2=O [EMODIN] | 19 | 0.79 |  | < 34 | < 34 | < 34 | < 34 | < 34 | > 800 | >43
